Tests used:
MCF7 = assay: Growth inhibition of MCF7 cells after 48 hrs; assay type: functional; conditions: Homo sapiens, MCF7, 48 h
Method in brief: (§1)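 NCI screening protocol. Cells in high-glucose DMEM with 5% bovine calf serum preincubated 24 h at 37 °C, 5% CO₂, then exposed 48 h to drug, final 10 to 0.3 µM (DMSO below 0.5%). TCA fixation, sulforhodamine B staining, absorbance at 585 nm against a plate fixed on treatment day to give growth inhibition and GI50. At least two experiments in triplicate.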

MDA-MB-231 = assay: Alkylation of beta-tubulin in MDA-MB-231 cells at 5 uM by electrophoretic mobility shift assay after 48 hrs; assay type: cell-based; conditions: Homo sapiens
HT-1080 = assay: Cell cycle arrest by accumulation at G2/M phase in HT1080 cells at 10 uM; assay type: functional, Homo sapiens
Method in brief: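 HT 1080 cells incubated with drug (dissolved in DMSO, 0.5% final DMSO in medium; DMSO control). Cells harvested, fixed in ice-cold ethanol, and 5 × 10⁵ cells per sample stained with propidium iodide 50 µg/mL plus RNase A 40 U/mL for 30 min at room temperature. Flow cytometry gave % apoptotic cells and % G0/G1, S and G2/M populations.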

M21 (human) [1] = assay: Induction of apoptosis in M21 cells at 3 uM
M21 (human) [2] = assay: Induction of apoptosis in M21 cells at 10 uM
M21 (human) [3] = assay: Induction of apoptosis in M21 cells at 25 uM
M21 (human) [4] = assay: Cell cycle arrest by accumulation at S phase in M21 cells at 3 uM
M21 (human) [5] = assay: Cell cycle arrest by accumulation at S phase in M21 cells at 10 uM
M21 (human) [6] = assay: Cell cycle arrest in M21 cells by accumulation at S phase at 25 uM
M21 (human) [7] = assay: Cell cycle arrest by accumulation at G2/M phase in M21 cells at 3 uM
M21 (human) [8] = assay: Cell cycle arrest by accumulation at G0/G1 phase in M21 cells at 3 uM
M21 (human) [9] = assay: Cell cycle arrest in M21 cells by accumulation at G2/M phase at 25 uM
M21 (human) [10] = assay: Cell cycle arrest by accumulation at G0/G1 phase in M21 cells at 10 uM
M21 (human) [11] = assay: Cell cycle arrest in M21 cells by accumulation at G0/G1 phase at 25 uM
HT-29 = assay: Growth inhibition of HT29 cells after 48 hrs; assay type: functional; conditions: Homo sapiens, HT-29, 48 h; method in brief: as §1
M21 = assay: Growth inhibition of M21 cells after 48 hrs; assay type: functional; conditions: Homo sapiens, M21, 48 h; method in brief: as §1
M21 (human) [12] = assay: Induction of apoptosis in M21 cells at 4 uM
M21 (human) [13] = assay: Induction of apoptosis in M21 cells at 1.2 uM
M21 (human) [14] = assay: Cell cycle arrest in M21 cells by accumulation at S phase at 4 uM
M21 (human) [15] = assay: Cell cycle arrest in M21 cells by accumulation at S phase at 1.2 uM
M21 (human) [16] = assay: Cell cycle arrest by accumulation at G2/M phase in M21 cells at 4 uM
M21 (human) [17] = assay: Cell cycle arrest in M21 cells by accumulation at G0/G1 phase at 4 uM
M21 (human) [18] = assay: Cell cycle arrest in M21 cells by accumulation at G2/M phase at 1.2 uM
M21 (human) [19] = assay: Cell cycle arrest in M21 cells by accumulation at G0/G1 phase at 1.2 uM

Structure (SMILES)	GI50 (MCF7) [µM]	GI50 (HT-29) [µM]	Activity (M21 (human) [2]) [%]	Activity (M21 (human) [5]) [%]	Activity (M21 (human) [10]) [%]	GI50 (M21) [µM]	other results
COCCc1cccc(NC(=O)NCCCl)c1	14	4	–	–	–	6	–
CCCCCc1cccc(NC(=O)NCCCl)c1	1	–	8.59	13.28	7.85	–	Activity (MDA-MB-231): 90%; Activity (HT-1080): 68.06%; Activity (M21 (human) [1]): 6.16%; Activity (M21 (human) [3]): 7.84%; Activity (M21 (human) [4]): 17.75%; Activity (M21 (human) [6]): 15.23%; Activity (M21 (human) [7]): 60.78%; Activity (M21 (human) [8]): 15.06%; Activity (M21 (human) [9]): 68.48%; Activity (M21 (human) [11]): 8.75%
COCc1cccc(NC(=O)NCCCl)c1	> 10	> 10	–	–	–	> 10	–
O=C(NCCCl)Nc1cccc(CCCCCO)c1	–	–	10.71	12.11	5.9	–	Activity (M21 (human) [12]): 9.83%; Activity (M21 (human) [13]): 7.58%; Activity (M21 (human) [14]): 12.12%; Activity (M21 (human) [15]): 16.65%; Activity (M21 (human) [16]): 70.24%; Activity (M21 (human) [17]): 7.57%; Activity (M21 (human) [18]): 21.82%; Activity (M21 (human) [19]): 54.35%
CCCCCCc1cccc(NC(=O)NCCCl)c1	1	1	–	–	–	1	–
COCCCc1cccc(NC(=O)NCCCl)c1	> 10	4	–	–	–	5	–

Second part, led by results:

GI50 (MCF7) [µM]	GI50 (HT-29) [µM]	Structure (SMILES)	Activity (M21 (human) [2]) [%]	Activity (M21 (human) [5]) [%]	Activity (M21 (human) [10]) [%]	GI50 (M21) [µM]	other results
1	–	COCCCCCc1cccc(NC(=O)NCCCl)c1	9.02	14.37	7.52	–	Activity (MDA-MB-231): 81%; Activity (HT-1080): 68.57%; Activity (M21 (human) [1]): 8.5%; Activity (M21 (human) [3]): 8.63%; Activity (M21 (human) [4]): 19.98%; Activity (M21 (human) [6]): 13.79%; Activity (M21 (human) [7]): 40.22%; Activity (M21 (human) [8]): 31.28%; Activity (M21 (human) [9]): 70.84%; Activity (M21 (human) [11]): 6.74%
3	1	COCCCCc1cccc(NC(=O)NCCCl)c1	–	–	–	2	–
> 10	> 10	COc1cccc(NC(=O)NCCCl)c1	–	–	–	> 10	–
2	1	CCCCCCCc1cccc(NC(=O)NCCCl)c1	–	–	–	1	–
